Values joined by “and” are separate entries in the source; they are usually repeats but may differ in a detail not shown here. Identical values can stand only once. Active and inactive are the calls of the source.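 How the source made its calls: active means blocks the KCNK9 potassium channel at some tested concentration and gives a dose response curve; inactive means the rest.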
Molecular target: Potassium channel subfamily K member 9 (Homo sapiens) (UniProt Q9NPC2)
Test: KCNK9 two-pore potassium channel inhibitors, SAR follow-up, cell-based, round 4 (AID 623887)
Details: HEK293-KCNK9 thallium flux, FluxOR fluorescence; for flux ratio, lower = inhibition: at 30 µM (top of the series)
Summary of the method: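 System: Tetracycline-induced HEK293 cells stably expressing the KCNK9 channel | Also added: Potassium/thallium sulfate stimulus buffer (5x stock) | Doses: Concentration series | Schedule: 90 min dye loading, then 20 min compound preincubation at room temperature | Detection: Kinetic FluxOR fluorescence of thallium influx, 110 s after stimulus | Repeats: Replicate measurements at each compound concentration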

Sequence of Potassium channel subfamily K member 9 (Homo sapiens) (Q9NPC2 whole entry, looked up): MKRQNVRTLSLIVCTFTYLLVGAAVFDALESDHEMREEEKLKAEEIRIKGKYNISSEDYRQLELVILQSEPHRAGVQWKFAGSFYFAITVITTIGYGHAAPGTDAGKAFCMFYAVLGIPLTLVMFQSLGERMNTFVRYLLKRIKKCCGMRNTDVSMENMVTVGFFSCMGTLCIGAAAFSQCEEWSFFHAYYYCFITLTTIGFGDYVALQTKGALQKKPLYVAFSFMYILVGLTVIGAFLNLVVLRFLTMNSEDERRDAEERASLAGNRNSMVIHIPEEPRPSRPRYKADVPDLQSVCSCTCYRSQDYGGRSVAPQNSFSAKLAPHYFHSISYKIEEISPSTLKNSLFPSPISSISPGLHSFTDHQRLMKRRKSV

Compound | IC50 | flux ratio, lower = inhibition
CC(C1C[C@H]2CCC1C2)n1c(-c2ccsc2)n[nH]c1=S (stereo partly drawn) | 0.582 µM | –
COc1cccc(-c2n[nH]c(=S)n2[C@H](C)C2CCCCC2)c1 | 3.42 µM | –
C[C@@H]([C@@H]1CC2CC[C@H]1C2)n1c(-c2ccco2)n[nH]c1=S | 0.181 µM and 0.128 µM | –
CC(C1CC2CCC1C2)n1c(SCC(=O)N2CCN(C)CC2)nnc1-c1ccco1 (stereo not drawn) | 28 µM | –
C[C@H](C1CCCCC1)n1c(-c2ccccc2F)n[nH]c1=S | 0.683 µM | –
COc1ccc(C(=O)CCSc2nnc(-c3ccco3)n2C(C)C2CC3CCC2C3)cc1OC (stereo not drawn) | 0.663 µM | –
COc1ccc(NC(=O)CSc2nnc(-c3ccco3)n2C(C)C2CC3CCC2C3)cc1OC (stereo not drawn) | 18.3 µM | –
COc1cccc(-c2nnc(SSc3nnc(-c4cccc(OC)c4)n3C(C)C3CC4CCC3C4)n2C(C)C2CC3CCC2C3)c1 (stereo not drawn) | 28 µM | –
CC(C1CC2CCC1C2)n1c(SCCc2ccccn2)nnc1-c1ccco1 (stereo not drawn) | 3.09 µM | –
CC(C1CC2CCC1C2)n1c(SCCN2CCOCC2)nnc1-c1ccco1 (stereo not drawn) | – | inactive
C[C@@H]([C@@H]1CC2CC[C@H]1C2)n1c(-c2ccsc2)n[nH]c1=S | 0.146 µM and 0.544 µM | –
COc1cccc(CCSc2nnc(-c3ccco3)n2C(C)C2CC3CCC2C3)c1 (stereo not drawn) | 1.19 µM | –
CC(C1CC2CCC1C2)n1c(SCCc2cccc(O)c2)nnc1-c1ccco1 (stereo not drawn) | 1.83 µM | –
COc1ccc(CC(=O)NCc2ccccc2-c2ccccc2C(=O)NCc2ccc(F)cc2F)cc1 | 3.2 µM | –
CC(C1CCN(C)CC1)n1c(-c2ccco2)n[nH]c1=S (stereo not drawn) | – | inactive
COc1ccc(CSc2nnc(-c3ccco3)n2C(C)C2CC3CCC2C3)cc1OC (stereo not drawn) | 0.547 µM | –

More lines, now with the values ahead:

IC50 | flux ratio, lower = inhibition | Compound
0.428 µM | – | C[C@H](C1CCCCC1)n1c(-c2ccsc2)n[nH]c1=S
0.223 µM | – | CC(C1CC2CCC1C2)n1c(-c2ccco2)nn(CCc2ccncc2)c1=S (stereo not drawn)
0.18 µM | – | CC([C@@H]1CC2CC[C@H]1C2)n1c(-c2ccsc2)n[nH]c1=S (stereo partly drawn)
0.169 µM | – | C[C@H]([C@@H]1CC2CC[C@H]1C2)n1c(-c2ccccc2F)n[nH]c1=S
0.053 µM | – | C[C@H]([C@@H]1CC2CC[C@H]1C2)n1c(-c2ccco2)n[nH]c1=S
0.467 µM | – | COc1cccc(-c2n[nH]c(=S)n2[C@H](C)[C@@H]2CC3CC[C@H]2C3)c1
0.141 µM | – | CCCC(=O)C1CCN(c2ncnc3c2CN(C(=O)c2ccc(-c4ccccc4)cc2)CC3)CC1
